{"source": "ChEMBL document CHEMBL4732237", "about": "“Discovery of 4-alkoxy-2-aryl-6,7-dimethoxyquinolines as a new class of topoisomerase I inhibitors endowed with potent in vitro anticancer activity” (2021)"}
{"system": "BT-549", "experiment": "Growth inhibition of human BT-549 cells at 10 uM incubated for 48 hrs by sulforhodamine B assay relative to control", "type": "functional", "conditions": "read-out: GI", "outline": "(§1)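 NCI-60 single-dose screen. Cells were grown in RPMI 1640 with 5% FBS and 2 mM L-glutamine and plated 24 h before drug addition. Compound was added at one concentration in DMSO-derived medium and incubated for 48 h at 37 °C in 5% CO2. Read-out was SRB protein stain at 515 nm. Result is percent growth versus the no-drug control and the time-zero cell count; values below 0 indicate lethality.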", "units": {"inhibition of growth at 10 µM": "%"}}
{"smiles": "COc1cc2nc(-c3ccsc3)cc(OCCCN3CCC(O)CC3)c2cc1OC", "inhibition of growth at 10 µM": 32}
{"system": "SF-268", "experiment": "Growth inhibition of human SF-268 cells at 10 uM incubated for 48 hrs by sulforhodamine B assay relative to control", "type": "functional", "conditions": "read-out: GI", "outline": "(§2)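 NCI one-dose screen. Cells grown in RPMI 1640 with 5% FBS and 2 mM L-glutamine, plated and incubated 24 h at 37 °C, 5% CO2. DMSO-dissolved drug added, then 48 h further incubation. Adherent cells fixed with cold TCA, suspension cells fixed after settling. Stained with 0.4% SRB, absorbance read at 515 nm. Reported as percent growth relative to no-drug control and time-zero cell number.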", "units": {"inhibition of growth at 10 µM": "%"}}
{"smiles": "COc1cc2nc(-c3ccsc3)cc(OCCCN3CCC(O)CC3)c2cc1OC", "inhibition of growth at 10 µM": 32}
{"system": "HOP-92", "experiment": "Growth inhibition of human HOP-92 cells at 10 uM incubated for 48 hrs by sulforhodamine B assay relative to control", "type": "functional", "conditions": "read-out: GI", "outline": "as §1", "units": {"inhibition of growth at 10 µM": "%"}}
{"smiles": "COc1cc2nc(-c3ccsc3)cc(OCCCN3CCC(O)CC3)c2cc1OC", "inhibition of growth at 10 µM": 32}
{"system": "UACC-257", "experiment": "Growth inhibition of human UACC-257 cells at 10 uM incubated for 48 hrs by sulforhodamine B assay relative to control", "type": "functional", "conditions": "read-out: GI", "outline": "(§3)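 NCI one-dose screen across a 59-line panel. Cells were grown in RPMI 1640 with 5% FBS and 2 mM L-glutamine, plated and pre-incubated 24 h, then exposed to drug for 48 h at 37 °C, 5% CO2. Adherent cells were fixed with cold TCA (10% final), stained with 0.4% SRB in 1% acetic acid and read at 515 nm. Result is percent growth relative to no-drug control and time-zero cell count.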", "units": {"inhibition of growth at 10 µM": "%"}}
{"smiles": "COc1cc2nc(-c3ccsc3)cc(OCCCN3CCC(O)CC3)c2cc1OC", "inhibition of growth at 10 µM": 32}
{"system": "SK-MEL-2", "experiment": "Growth inhibition of human SK-MEL-2 cells at 10 uM incubated for 48 hrs by sulforhodamine B assay relative to control", "type": "functional", "conditions": "read-out: GI", "outline": "as §2", "units": {"inhibition of growth at 10 µM": "%"}}
{"smiles": "COc1cc2nc(-c3ccsc3)cc(OCCCN3CCC(O)CC3)c2cc1OC", "inhibition of growth at 10 µM": 32}
{"system": "LOX IMVI", "experiment": "Growth inhibition of human LOX IMVI cells at 10 uM incubated for 48 hrs by sulforhodamine B assay relative to control", "type": "functional", "conditions": "read-out: GI", "outline": "as §1", "units": {"inhibition of growth at 10 µM": "%"}}
{"smiles": "COc1cc2nc(-c3ccsc3)cc(OCCCN3CCC(O)CC3)c2cc1OC", "inhibition of growth at 10 µM": 32}
{"system": "T47D", "experiment": "Growth inhibition of human T47D cells at 10 uM incubated for 48 hrs by sulforhodamine B assay relative to control", "type": "functional", "conditions": "read-out: GI", "outline": "as §3", "units": {"inhibition of growth at 10 µM": "%"}}
{"smiles": "COc1cc2nc(-c3ccsc3)cc(OCCCN3CCC(O)CC3)c2cc1OC", "inhibition of growth at 10 µM": 32}
{"system": "NCI/ADR-RES", "experiment": "Growth inhibition of human NCI/ADR-RES cells at 10 uM incubated for 48 hrs by sulforhodamine B assay relative to control", "type": "functional", "conditions": "read-out: GI", "outline": "as §2", "units": {"inhibition of growth at 10 µM": "%"}}
{"smiles": "COc1cc2nc(-c3ccsc3)cc(OCCCN3CCC(O)CC3)c2cc1OC", "inhibition of growth at 10 µM": 32}
{"system": "MDA-MB-468", "experiment": "Growth inhibition of human MDA-MB-468 cells at 10 uM incubated for 48 hrs by sulforhodamine B assay relative to control", "type": "functional", "conditions": "read-out: GI", "outline": "as §1", "units": {"inhibition of growth at 10 µM": "%"}}
{"smiles": "COc1cc2nc(-c3ccsc3)cc(OCCCN3CCC(O)CC3)c2cc1OC", "inhibition of growth at 10 µM": 32}
{"system": "NCI-H460", "experiment": "Growth inhibition of human NCI-H460 cells at 10 uM incubated for 48 hrs by sulforhodamine B assay relative to control", "type": "functional", "conditions": "read-out: GI", "outline": "as §2", "units": {"inhibition of growth at 10 µM": "%"}}
{"smiles": "COc1cc2nc(-c3ccsc3)cc(OCCCN3CCC(O)CC3)c2cc1OC", "inhibition of growth at 10 µM": 32}
{"system": "UACC-62", "experiment": "Growth inhibition of human UACC-62 cells at 10 uM incubated for 48 hrs by sulforhodamine B assay relative to control", "type": "functional", "conditions": "read-out: GI", "outline": "as §3", "units": {"inhibition of growth at 10 µM": "%"}}
{"smiles": "COc1cc2nc(-c3ccsc3)cc(OCCCN3CCC(O)CC3)c2cc1OC", "inhibition of growth at 10 µM": 32}
{"system": "KM12", "experiment": "Growth inhibition of human KM12 cells at 10 uM incubated for 48 hrs by sulforhodamine B assay relative to control", "type": "functional", "conditions": "read-out: GI", "outline": "as §1", "units": {"inhibition of growth at 10 µM": "%"}}
{"smiles": "COc1cc2nc(-c3ccsc3)cc(OCCCN3CCC(O)CC3)c2cc1OC", "inhibition of growth at 10 µM": 32}
{"system": "PC-3", "experiment": "Growth inhibition of human PC-3 cells at 10 uM incubated for 48 hrs by sulforhodamine B assay relative to control", "type": "functional", "conditions": "read-out: GI", "outline": "as §2", "units": {"inhibition of growth at 10 µM": "%"}}
{"smiles": "COc1cc2nc(-c3ccsc3)cc(OCCCN3CCC(O)CC3)c2cc1OC", "inhibition of growth at 10 µM": 32}
{"system": "OVCAR-3", "experiment": "Growth inhibition of human OVCAR-3 cells at 10 uM incubated for 48 hrs by sulforhodamine B assay relative to control", "type": "functional", "conditions": "read-out: GI", "outline": "as §2", "units": {"inhibition of growth at 10 µM": "%"}}
{"smiles": "COc1cc2nc(-c3ccsc3)cc(OCCCN3CCC(O)CC3)c2cc1OC", "inhibition of growth at 10 µM": 32}
{"system": "K562", "experiment": "Growth inhibition of human K562 cells at 10 uM incubated for 48 hrs by sulforhodamine B assay relative to control", "type": "functional", "conditions": "read-out: GI", "outline": "as §1", "units": {"inhibition of growth at 10 µM": "%"}}
{"smiles": "COc1cc2nc(-c3ccsc3)cc(OCCCN3CCC(O)CC3)c2cc1OC", "inhibition of growth at 10 µM": 32}
{"system": "SN12C", "experiment": "Growth inhibition of human SN12C cells at 10 uM incubated for 48 hrs by sulforhodamine B assay relative to control", "type": "functional", "conditions": "read-out: GI", "outline": "as §2", "units": {"inhibition of growth at 10 µM": "%"}}
{"smiles": "COc1cc2nc(-c3ccsc3)cc(OCCCN3CCC(O)CC3)c2cc1OC", "inhibition of growth at 10 µM": 32}
{"system": "Hs-578T", "experiment": "Growth inhibition of human HS-578T cells at 10 uM incubated for 48 hrs by sulforhodamine B assay relative to control", "type": "functional", "conditions": "read-out: GI", "outline": "as §1", "units": {"inhibition of growth at 10 µM": "%"}}
{"smiles": "COc1cc2nc(-c3ccsc3)cc(OCCCN3CCC(O)CC3)c2cc1OC", "inhibition of growth at 10 µM": 32}
{"system": "OVCAR-8", "experiment": "Growth inhibition of human OVCAR-8 cells at 10 uM incubated for 48 hrs by sulforhodamine B assay relative to control", "type": "functional", "conditions": "read-out: GI", "outline": "as §2", "units": {"inhibition of growth at 10 µM": "%"}}
{"smiles": "COc1cc2nc(-c3ccsc3)cc(OCCCN3CCC(O)CC3)c2cc1OC", "inhibition of growth at 10 µM": 32}
